Columns and labels:
pStat3 [1] = assay: Immunoblots of tumor tissue lysates from treated mice; type: in vivo, mouse; conditions: four-to-five cases out of six
Summary of the method: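 After oral dosing, lysates of residual subcutaneous U251MG tumour tissue from treated and 1% DMSO vehicle mice. Immunoblotted for pStat3 and Stat3, with GAPDH as loading reference.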

MDA-MB-231 cells = assay: CyQuant cell proliferation assay; type: cell-based, human; conditions: Homo sapiens, MDA-MB-231, 72 h, read-out: IC50 cell proliferation MDA-MB-231
Summary of the method: (§1)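 CyQuant DNA-dye proliferation assay on cultured cells after 72 h exposure to test compound. Viability expressed relative to DMSO-treated control cells.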

Stat3:Stat3 = Stat3:Stat3 (Mus musculus, UniProt P42227); assay: Cell-free EMSA, nuclear extracts pre-incubated with compound, hSIE probe; type: biochemical
U373MG cells = assay: CyQuant cell proliferation assay; type: cell-based; conditions: Homo sapiens, U373 MG, 72 h, read-out: IC50 cell proliferation U373MG
Summary of the method: as §1

G22 cells [2] = assay: 3D spheroid assay; type: cell-based, human; conditions: 5 μM, treated once
pStat3 [3] = assay: Immunoblotting of pStat3 in patient-derived xenograft cells; type: cell-based, human; conditions: 5 μM, 3 h
Summary of the method: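 Glioma patient-derived xenograft G22 cells (DMEM, 5–10% heat-inactivated FBS) given 5 μM test compound for 0–24 h. Whole-cell lysates immunoblotted for pStat3 and Stat3, with GAPDH as loading reference.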

pErk1/2MAPK [4] = assay: Immunoblotting, EGF-stimulated NIH3T3/hEGFR fibroblasts; type: cell-based, mouse; conditions: 5 μM pre-treatment
Summary of the method: (§2)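 NIH3T3/hEGFR fibroblasts pretreated with or without 5 μM test compound for 3 h, then stimulated with 1 μg/ml EGF for 12 min. Whole-cell lysates, equal total protein, immunoblotted for pStat1/Stat1, pStat5/Stat5 and pErk1/2/Erk1/2.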

pS-Akt = assay: Immunoblotting, U251MG glioma cells; type: cell-based, human; conditions: 5 μM
Summary of the method: (§3)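 U251MG cells given 5 μM test compound for 0–24 h. Whole-cell lysates of equal total protein immunoblotted for pErk1/2, Erk1/2, pS-Akt, Akt, pJAK2, JAK2, SOCS3 and PTP1B, with β-actin or GAPDH as loading reference.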

U251MG cells [5] = assay: Colony survival assay; type: cell-based, human; conditions: 1 μM, treated once
Summary of the method: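 Cells seeded as single cells at 250 per well and treated once the next day with test compound (0–5 μM) for 72 h. Grown until large colonies were visible: 1 week for NIH3T3, 2 weeks for U251MG. Colonies stained with crystal violet for 4 h and counted.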

pStat5 = assay: Immunoblotting, EGF-stimulated NIH3T3/hEGFR fibroblasts; type: cell-based, mouse; conditions: 5 μM pre-treatment
Summary of the method: as §2

G22 cells [6] = assay: Growth of glioma patient-derived xenograft cells in vitro; type: cell-based; conditions: Homo sapiens, read-out: inhibitory activity against growth of G22 cells
G12 cells = assay: as above; type: cell-based; conditions: Homo sapiens, read-out: inhibitory activity against G12 cell growth
pYStat3 = assay: Immunoblotting of pStat3 in treated U251MG cells; type: cell-based, human; conditions: 5 μM, glioma cells, immunoblotting
Summary of the method: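 Whole-cell lysates from U251MG cells given test compound at 5 μM for 0–24 h, or at 0–5 μM for 2 h. Immunoblotted for pY705Stat3 and total Stat3, with GAPDH as loading reference.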

pErk1/2MAPK [7] = assay: Immunoblotting, U251MG glioma cells; type: cell-based, human; conditions: 5 μM
Summary of the method: as §3

U251MG cells [8] = assay: Scratch assay for migration; type: cell-based, human; conditions: 5 μM, 19-h treatment
Summary of the method: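 Sub-confluent U251MG monolayers wounded with pipette tips and treated once with test compound (0–5 μM) or DMSO vehicle. Cells allowed to migrate into the denuded area over 19 h, then imaged by microscopy at 10×.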

[9] = Body weights and signs of toxicity in tumor-bearing mice; type: in vivo; conditions: 2 mg/kg, oral gavage, 33 days
[10] = system: suppressors of cytokine signaling (SOCS)3; assay: Immunoblotting, U251MG glioma cells; type: cell-based, human; conditions: 5 μM
Summary of the method: as §3

[11] = system: protein tyrosine phosphatase (PTP)1B; assay: Immunoblotting, U251MG glioma cells; type: cell-based, human; conditions: 5 μM
Summary of the method: as §3

U251MG cells [12] = assay: BrdU incorporation assay; type: cell-based, human; conditions: 5 μM, at 24 h
Summary of the method: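 U251MG cells on glass coverslips exposed to DMSO or 5 μM test compound for 3–24 h. BrdU (10 micromolar) added for the final 2 h. Fixed in 4% paraformaldehyde for 10 min, stained with anti-BrdU antibody and counterstained with DAPI. Imaged by fluorescence microscopy, and cells counted.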

G10 cells = assay: Growth of glioma patient-derived xenograft cells in vitro; type: cell-based; conditions: Homo sapiens, read-out: inhibitory activity against growth of G10 cells
U251MG cells [13] = assay: Immunofluorescence staining/confocal microscopy of mitosis; type: cell-based, human; conditions: 15 h treatment
Summary of the method: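 U251MG cells on coverslips synchronised by double thymidine block (2 mM) and released for 9 h. Then given DMSO, 100 nM paclitaxel or 8 μM test compound for 15 h. Fixed in 4% paraformaldehyde, permeabilised with 0.1% digitonin and blocked in 0.2% BSA. Stained with anti-β-tubulin (1:350) and anti-MAP1B (1:300) for 1 h at room temperature, then fluorescent secondaries and DAPI; confocal imaging.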

U251MG cells [14] = assay: Cell cycle distribution analysis; type: cell-based, human; conditions: 15 h treatment
Summary of the method: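 U251MG cells synchronised by double thymidine block (2 mM) and released for 9 h, then given DMSO or 8 μM test compound for 15 h. Fixed overnight at −20 °C in 70% ethanol/3% FBS in PBS. Stained in PI/RNase buffer for 15 min at room temperature, then DNA content measured by flow cytometry.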

[15] = system: U251MG subcutaneous tumor xenografts; assay: Subcutaneous glioma xenograft tumor growth; type: in vivo, mouse; conditions: 2 mg/kg, oral gavage, 33 days
Summary of the method: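 Female athymic nude mice, 4 weeks old, injected subcutaneously in the left flank with 7.3 ×10^6 U251MG cells in PBS/matrigel. At 20 days (tumours 170–250 mm3), mice grouped by matched mean tumour size. Dosed 2 mg/kg by oral gavage in 1% DMSO vehicle, three times weekly, for 33 days. Caliper volumes (V = 0.52 × a2 × b) and body weights recorded; paired t test against vehicle.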

NIH3T3/v-Src fibroblasts = assay: Trypan blue exclusion viable cell counting; type: cell-based, mouse; conditions: 1 and 2.5 μM
Summary of the method: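 Cells in culture treated once with increasing concentrations of test compound for 0–96 h. Harvested every 24 h, and viable cells counted by trypan blue exclusion under phase-contrast microscopy.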

Stat3 = Stat3 DNA-binding activity/EMSA of nuclear extracts from treated glioma cells; type: cell-based, human; conditions: 5 μM, glioma cells, EMSA

Stat3:Stat3, sequence (P42227 2-770 limits assumed): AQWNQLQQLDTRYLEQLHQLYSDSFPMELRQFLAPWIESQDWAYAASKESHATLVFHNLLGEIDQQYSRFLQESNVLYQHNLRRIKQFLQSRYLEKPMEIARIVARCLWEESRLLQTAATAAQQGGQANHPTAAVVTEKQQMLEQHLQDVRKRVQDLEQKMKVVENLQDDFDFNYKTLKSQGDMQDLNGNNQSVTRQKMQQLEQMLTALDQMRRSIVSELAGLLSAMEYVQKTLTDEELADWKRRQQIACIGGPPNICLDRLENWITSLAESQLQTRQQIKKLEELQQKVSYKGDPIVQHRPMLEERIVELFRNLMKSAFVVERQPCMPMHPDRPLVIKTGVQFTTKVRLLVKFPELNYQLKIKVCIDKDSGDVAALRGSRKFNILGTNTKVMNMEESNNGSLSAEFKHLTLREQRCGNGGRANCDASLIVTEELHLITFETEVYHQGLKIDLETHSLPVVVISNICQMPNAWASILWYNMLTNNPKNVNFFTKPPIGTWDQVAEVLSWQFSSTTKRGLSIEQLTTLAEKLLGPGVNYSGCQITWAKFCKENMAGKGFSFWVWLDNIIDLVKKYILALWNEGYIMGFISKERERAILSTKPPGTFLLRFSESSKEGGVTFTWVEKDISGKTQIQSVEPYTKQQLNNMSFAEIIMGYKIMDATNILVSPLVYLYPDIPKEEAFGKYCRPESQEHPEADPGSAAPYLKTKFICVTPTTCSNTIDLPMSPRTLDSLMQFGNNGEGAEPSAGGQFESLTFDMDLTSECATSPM

For `C/C=C(\C)C(=O)OCC1=C2/C(=C\[C@@]3(C)CC[C@](O)(O3)[C@H](C)C[C@@H]2O)OC1=O` [Compound 22], which “pStat3 and Stat3 levels in residual tumor tissues” value (pStat3 [1]) is on record?
The value was “lower”.

And the IC50 (MDA-MB-231 cells)?
Its IC50 is 5.2 to 9.1 µM.

And the “Stat3:Stat3/DNA-binding activity (complexation), cell-free EMSA” value (Stat3:Stat3; 5 μM, 30 min pre-incubation, NIH3T3/v-Src nuclear extracts)?
Its value is “diminished”.

And the “Stat3:Stat3/DNA complexation in the presence of Cys” value (Stat3:Stat3; in the presence of 50 μM Cys)?
Its value is “strongly inhibited”.

What about the IC50 (U373MG cells) of the same compound?
The IC50 was 6.6 to 8.2 µM.

And the 3D spheroid growth (G22 cells [2])?
The 3D spheroid growth was “decreased 3D spheroid growth”.

What about the “effect on Phospho-Stat3 in G22 cells” value (pStat3 [3]) of the same compound?
The value was “strongly inhibited”.

What about the “effect on EGF-stimulated pErk1/2MAPK levels” value (pErk1/2MAPK [4]) of the same compound?
Its value is “no effect”.

And the “effect on pS-Akt levels” value (pS-Akt)?
Its value is “no effects”.

And the U251MG colony formation (U251MG cells [5])?
Its U251MG colony formation is “completely inhibited”.

What about the “effect on EGF-stimulated pStat5 levels” value (pStat5) of the same compound?
Its value is “no effect”.

What about the inhibition at 5 µM (G22 cells [6]) of the same compound?
Its inhibition at 5 µM is 45 to 60%.

What about the inhibition at 5 µM (G12 cells) of the same compound?
The inhibition at 5 µM was 25 to 35%.

What about the “effect on pStat3 in treated tumor cells” value (pYStat3) of the same compound?
Its value is “strongly inhibited”.

What about the “effect on pErk1/2MAPK levels” value (pErk1/2MAPK [7]) of the same compound?
The value was “no effects”.

What about the “migration into the denuded area” value (U251MG cells [8]) of the same compound?
The value was “slowed migration”.

What about the “body weights or obvious signs of toxicity” value [9] of the same compound?
Its value is “No significant changes”.

And the “effect on SOCS3 levels” value [10]?
Its value is “no effects”.

What about the “effect on PTP1B levels” value [11] of the same compound?
Its value is “no effects”.

What about the “cell proliferation measured by BrdU incorporation” value (U251MG cells [12]) of the same compound?
Its value is “significantly impaired”.

And the inhibition at 5 µM (G10 cells)?
The inhibition at 5 µM was 45 to 60%.

What about the “chromatid structures and sister-chromatids segregation (mitosis)” value (U251MG cells [13]) of the same compound?
Its value is “caused defects”.

What about the cell cycle distribution (U251MG cells [14]) of the same compound?
The cell cycle distribution was “induced G2/M accumulation”.

And the “growth of subcutaneous U251MG xenografts” value [15]?
The value was “inhibited growth”.

And the “growth of NIH3T3/v-Src over normal NIH3T3 fibroblasts” value (NIH3T3/v-Src fibroblasts)?
Its value is “preferential inhibition of growth”.

And the “effect on Stat3 DNA-binding activity in treated tumor cells” value (Stat3)?
Its value is “strongly inhibited”.

Reference: paper PMC4834983 (Journal of medicinal chemistry, 2015)
